Measured values: ChEMBL document CHEMBL1146217, “Growth inhibition of Mycobacterium bovis, Mycobacterium tuberculosis and Mycobacterium avium in vitro: effect of 1-beta-D-2'-arabinofuranosyl and 1-(2'-deoxy-2'-fluoro-beta-D-2'-ribofuranosyl) pyrimidine nucleoside analogs” (J Med Chem, 2007)
Converted amounts (≈) assume the structure as drawn.

How the values were obtained:
Salmonella typhimurium [1] = assay: Antibacterial activity against Salmonella Typhimurium after 16 to 20 hrs by broth microdilution method; format: functional, Salmonella enterica subsp. enterica serovar Typhimurium; details: for MIC: Salmonella enterica
How it was run: (§1)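 Broth microdilution MIC. Exponentially growing bacteria diluted in sterile liquid medium to a final inoculum of 1 × 10⁴ CFU/mL. Cultured with compound dilutions for 16-20 h; compounds tested at 100, 50, 10 and 1 µg/mL. MIC taken as the concentration giving 100% inhibition of bacterial growth.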

Proteus vulgaris = assay: Antibacterial activity against Proteus vulgaris ATCC 49132 after 16 to 20 hrs by broth microdilution method; format: functional; how it was run: as §1
Mycobacterium avium [2] = assay: Antimycobacterial activity against Mycobacterium avium ATCC 25291 at 50 ug/mL by microplate Alamar blue assay; format: functional
How it was run: (§2)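 MABA with M. bovis BCG, M. tuberculosis H37Ra or M. avium ATCC 25291. DMSO stocks (10 mg/mL) diluted in 7H9GC; final inoculum 2.5 × 10⁵ CFU/mL. Incubated 6 days, then alamar blue plus Tween 80 added and read by fluorescence after about 24 h. […]. Tested in triplicate at 100, 50, 10 and 1 µg/mL; two experiments, mean reported.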

Bacillus subtilis [3] = assay: Antibacterial activity against Bacillus subtilis ATCC 6633 after 16 to 20 hrs by broth microdilution method; format: functional; how it was run: as §1
[4] = system: Staphylococcus epidermidis; assay: Antibacterial activity against Staphylococcus epidermidis ATCC 14990 after 16 to 20 hrs by broth microdilution method; format: functional; how it was run: as §1
Mycobacterium avium [5] = assay: Antimycobacterial activity against Mycobacterium avium ATCC 25291 by microplate Alamar blue assay; format: functional
How it was run: (§3)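 Same alamar blue microplate setup (7H9GC, 2.5 × 10⁵ CFU/mL, 6 days, then dye read after about 24 h), using 2-fold compound dilutions. MIC90 is the lowest concentration giving about 90% inhibition relative to bacteria-only wells after background subtraction. Visual MIC is the lowest concentration preventing the blue-to-pink change.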

[6] = system: Mycobacterium tuberculosis; assay: Antimycobacterial activity against Mycobacterium tuberculosis H37Ra by microplate Alamar blue assay; format: functional; how it was run: as §3
Listeria monocytogenes [7] = assay: Antibacterial activity Listeria monocytogenes ATCC 15313 after 16 to 20 hrs by broth microdilution method; format: functional; how it was run: as §1
Mycobacterium avium [8] = assay: Antimycobacterial activity against Mycobacterium avium ATCC 25291 at 100 ug/mL by microplate Alamar blue assay; format: functional; how it was run: as §2
[9] = system: Mycobacterium tuberculosis; assay: Antimycobacterial activity against Mycobacterium tuberculosis H37Ra at 50 ug/mL by microplate Alamar blue assay; format: functional; how it was run: as §2
Klebsiella aerogenes [10] = assay: Antibacterial activity against Enterobacter aerogenes after 16 to 20 hrs by broth microdilution method; format: functional; details: for MIC: Klebsiella aerogenes; how it was run: as §1
Pseudomonas aeruginosa [11] = assay: Antibacterial activity against Pseudomonas aeruginosa […] after 16 to 20 hrs by broth microdilution method; format: functional; details: for MIC: Pseudomonas aeruginosa, ATCC 13048; how it was run: as §1
Staphylococcus aureus [12] = assay: Antibacterial activity against Staphylococcus aureus ATCC 25923 after 16 to 20 hrs by broth microdilution method; format: functional; how it was run: as §1
[13] = system: Mycobacterium tuberculosis; assay: Antimycobacterial activity against Mycobacterium tuberculosis H37Ra at 100 ug/mL by microplate Alamar blue assay; format: functional; how it was run: as §2
Enterococcus faecalis [14] = assay: Antibacterial activity Enterococcus faecalis ATCC 29212 after 16 to 20 hrs by broth microdilution method; format: functional; how it was run: as §1
[15] = system: Mycobacterium tuberculosis; assay: Antimycobacterial activity against Mycobacterium tuberculosis H37Ra at 1ug/mL by microplate Alamar blue assay; format: functional; how it was run: as §2
Streptococcus pneumoniae [16] = assay: Antibacterial activity Streptococcus pneumoniae ATCC 49619 after 16 to 20 hrs by broth microdilution method; format: functional; how it was run: as §1
Vero = assay: Toxicity against Vero cells after 3 days by MTT test; format: cell-based; details: chlorocebus sabaeus, 72 h
How it was run: (§4)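 MTT viability assay. Vero or HFF cells seeded at 2.5 × 10⁵ cells/well and left to attach 6-8 h. Exposed to compound at 100, 50, 25, 12.5, 6.3 and 1.5 µg/mL for 3 days at 37 °C, with a DMSO control. MTT added for 4 h, then solubilized overnight; absorbance read at 560-650 nm.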

Escherichia coli [17] = assay: Antibacterial activity against Escherichia coli ATCC 25922 after 16 to 20 hrs by broth microdilution method; format: functional; details: for MIC: Escherichia coli, ATCC 25922; how it was run: as §1
[18] = system: Mycobacterium tuberculosis; assay: Antimycobacterial activity against Mycobacterium tuberculosis H37Ra at 10 ug/mL by microplate Alamar blue assay; format: functional; how it was run: as §2
Streptococcus pyogenes [19] = assay: Antibacterial activity Streptococcus pyogenes ATCC 19615 after 16 to 20 hrs by broth microdilution method; format: functional; how it was run: as §1
[20] = Toxicity against human foreskin fibroblast cells after 3 days by MTT test; format: cell-based; how it was run: as §4
Mycobacterium avium [21] = assay: Antimycobacterial activity against Mycobacterium avium ATCC 25291 at 2 ug/mL by microplate Alamar blue assay; format: functional
Bacillus subtilis [22] = assay: Antibacterial activity against Bacillus subtilis ATCC 6633 at 1 ug/ml after 16 to 20 hrs by broth microdilution method; format: functional
Listeria monocytogenes [23] = assay: Antibacterial activity Listeria monocytogenes ATCC 15313 at 1 ug/ml after 16 to 20 hrs by broth microdilution method; format: functional
Pseudomonas aeruginosa [24] = assay: Antibacterial activity against Pseudomonas aeruginosa […] at 1 ug/ml after 16 to 20 hrs by broth microdilution method; format: functional
Staphylococcus aureus [25] = assay: Antibacterial activity against Staphylococcus aureus ATCC 25923 at 1 ug/ml after 16 to 20 hrs by broth microdilution method; format: functional
[26] = system: Staphylococcus epidermidis; assay: Antibacterial activity against Staphylococcus epidermidis ATCC 14990 at 1 ug/ml after 16 to 20 hrs by broth microdilution method; format: functional
Salmonella typhimurium [27] = assay: Antibacterial activity against Salmonella Typhimurium at 1 ug/ml after 16 to 20 hrs by broth microdilution method; format: functional, Salmonella enterica subsp. enterica serovar Typhimurium; details: Salmonella enterica
Streptococcus pyogenes [28] = assay: Antibacterial activity Streptococcus pyogenes ATCC 19615 at 1 ug/ml after 16 to 20 hrs by broth microdilution method; format: functional
Escherichia coli [29] = assay: Antibacterial activity against Escherichia coli ATCC 25922 at 1 ug/ml after 16 to 20 hrs by broth microdilution method; format: functional
Klebsiella aerogenes [30] = assay: Antibacterial activity against Enterobacter aerogenes at 1 ug/ml after 16 to 20 hrs by broth microdilution method; format: functional
Enterococcus faecalis [31] = assay: Antibacterial activity Enterococcus faecalis ATCC 29212 at 1 ug/ml after 16 to 20 hrs by broth microdilution method; format: functional
Streptococcus pneumoniae [32] = assay: Antibacterial activity Streptococcus pneumoniae ATCC 49619 at 1 ug/ml after 16 to 20 hrs by broth microdilution method; format: functional

CCCCCCCCCCCC#Cc1cn([C@@H]2O[C@H](CO)[C@@H](O)[C@H]2F)c(=O)[nH]c1=O
MIC (Salmonella typhimurium [1]): > 100 µg/mL | MIC (Proteus vulgaris): > 100 µg/mL | inhibition at 50 µg/mL (Mycobacterium avium [2]): 50% | MIC (Bacillus subtilis [3]; Bacillus subtilis, ATCC 6633): > 100 µg/mL | Inhibition [4]: 100% | MIC ([4]; Staphylococcus epidermidis, ATCC 14990): 100 µg/mL (≈ 236 µM) | MIC90 (Mycobacterium avium [5]): 50 µg/mL (≈ 118 µM) | MIC90 [6]: 1 µg/mL (≈ 2.36 µM) | Inhibition (Listeria monocytogenes [7]): 100% | MIC (Listeria monocytogenes [7]; Listeria monocytogenes, ATCC 15313): 100 µg/mL (≈ 236 µM) | inhibition at 100 µg/mL (Mycobacterium avium [8]): 100% | inhibition at 50 µg/mL [9]: 100% | MIC (Klebsiella aerogenes [10]): > 100 µg/mL | MIC (Pseudomonas aeruginosa [11]): > 100 µg/mL | Inhibition (Staphylococcus aureus [12]): 100% | MIC (Staphylococcus aureus [12]; Staphylococcus aureus, ATCC 25923): 100 µg/mL (≈ 236 µM) | inhibition at 100 µg/mL [13]: 100% | Inhibition (Enterococcus faecalis [14]): 100% | MIC (Enterococcus faecalis [14]; Enterococcus faecalis, ATCC 29212): 100 µg/mL (≈ 236 µM) | inhibition at 1 µg/mL [15]: 90% | Inhibition (Streptococcus pneumoniae [16]): 100% | MIC (Streptococcus pneumoniae [16]; Streptococcus pneumoniae, ATCC 49619): 100 µg/mL (≈ 236 µM) | CC10 (Vero): > 100 µg/mL | MIC (Escherichia coli [17]): > 100 µg/mL | inhibition at 10 µg/mL [18]: 100% | Inhibition (Streptococcus pyogenes [19]): 100% | MIC (Streptococcus pyogenes [19]; Streptococcus pyogenes, ATCC 19615): 100 µg/mL (≈ 236 µM) | CC50 at 72 h [20]: > 100 µg/mL

CC[C@H]1OC(=O)[C@H](C)[C@@H](O[C@H]2C[C@@](C)(OC)[C@@H](O)[C@H](C)O2)[C@H](C)[C@@H](O[C@@H]2O[C@H](C)C[C@H](N(C)C)[C@H]2O)[C@](C)(OC)C[C@@H](C)C(=O)[C@H](C)[C@@H](O)[C@]1(C)O [CLARITHROMYCIN]
inhibition at 2 µg/mL (Mycobacterium avium [21]): 95% | MIC90 (Mycobacterium avium [5]): 2 µg/mL (≈ 2.67 µM)

CO[C@H]1/C=C/O[C@@]2(C)Oc3c(C)c(O)c4c(O)c(c(/C=N/N5CCN(C)CC5)c(O)c4c3C2=O)NC(=O)/C(C)=C\C=C\[C@H](C)[C@H](O)[C@@H](C)[C@@H](O)[C@@H](C)[C@H](OC(C)=O)[C@@H]1C [RIFAMPIN]
Inhibition (Salmonella typhimurium [1]): 100% | MIC (Salmonella typhimurium [1]): > 100 µg/mL | inhibition at 1 µg/mL (Bacillus subtilis [22]): 100% | inhibition at 1 µg/mL (Listeria monocytogenes [23]): 100% | MIC (Proteus vulgaris): > 100 µg/mL | Inhibition (Bacillus subtilis [3]): 100% | inhibition at 1 µg/mL (Pseudomonas aeruginosa [24]): 100% | inhibition at 2 µg/mL (Mycobacterium avium [21]): 90% | Inhibition [4]: 100% | MIC90 (Mycobacterium avium [5]): 2 µg/mL (≈ 2.43 µM) | MIC90 [6]: 0.5 µg/mL (≈ 0.608 µM) | inhibition at 1 µg/mL (Staphylococcus aureus [25]): 100% | inhibition at 1 µg/mL [26]: 100% | Inhibition (Listeria monocytogenes [7]): 100% | Inhibition (Klebsiella aerogenes [10]): 100% | MIC (Klebsiella aerogenes [10]): > 100 µg/mL | Inhibition (Pseudomonas aeruginosa [11]): 100% | MIC (Pseudomonas aeruginosa [11]): > 100 µg/mL | Inhibition (Staphylococcus aureus [12]): 100% | inhibition at 1 µg/mL (Salmonella typhimurium [27]): 100% | Inhibition (Escherichia coli [17]): 100% | MIC (Escherichia coli [17]): 100 µg/mL (≈ 122 µM) | inhibition at 1 µg/mL (Streptococcus pyogenes [28]): 100% | inhibition at 1 µg/mL (Escherichia coli [29]): 100% | inhibition at 1 µg/mL (Klebsiella aerogenes [30]): 100% | Inhibition (Streptococcus pyogenes [19]): 100%

CN[C@H](CC(C)C)C(=O)N[C@H]1C(=O)N[C@@H](CC(N)=O)C(=O)N[C@H]2C(=O)N[C@H]3C(=O)N[C@H](C(=O)N[C@H](C(=O)O)c4cc(O)cc(O)c4-c4cc3ccc4O)[C@H](O)c3ccc(c(Cl)c3)Oc3cc2cc(c3O[C@@H]2O[C@H](CO)[C@@H](O)[C@H](O)[C@H]2O[C@H]2C[C@](C)(N)[C@H](O)[C@H](C)O2)Oc2ccc(cc2Cl)[C@H]1O [VANCOMYCIN]
Inhibition (Salmonella typhimurium [1]): 50% | inhibition at 1 µg/mL (Bacillus subtilis [22]): 50% | inhibition at 1 µg/mL (Listeria monocytogenes [23]): 100% | MIC (Proteus vulgaris): > 100 µg/mL | Inhibition (Bacillus subtilis [3]): 50% | Inhibition [4]: 50% | inhibition at 1 µg/mL [26]: 50% | Inhibition (Listeria monocytogenes [7]): 100% | MIC (Klebsiella aerogenes [10]): > 100 µg/mL | MIC (Pseudomonas aeruginosa [11]): > 100 µg/mL | inhibition at 1 µg/mL (Enterococcus faecalis [31]): 100% | Inhibition (Enterococcus faecalis [14]): 100% | inhibition at 1 µg/mL (Streptococcus pneumoniae [32]): 100% | Inhibition (Streptococcus pneumoniae [16]): 100% | inhibition at 1 µg/mL (Salmonella typhimurium [27]): 50% | MIC (Escherichia coli [17]): > 100 µg/mL | inhibition at 1 µg/mL (Streptococcus pyogenes [28]): 100% | Inhibition (Streptococcus pyogenes [19]): 100%
